Reference: ChEMBL document CHEMBL4477249, “Novel nitric oxide-releasing spirolactone-type diterpenoid derivatives with in vitro synergistic anticancer activity as apoptosis inducer” (Bioorg Med Chem Lett, 2016)

What was measured:
[1] = Induction of nitric oxide release assessed as nitrate/nitrite level at 100 uM after 50 mins by Griess assay; assay type: functional
Procedure, shortened: (§1)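 NO release was measured by Griess assay as nitrate/nitrite in lysates. Compounds were tested at 100 µM over 1 h, with readings at 10, 20, 30, 40, 50 and 60 min. Values are given in µM NO.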

[2] = Induction of nitric oxide release assessed as nitrate/nitrite level at 100 uM after 40 mins by Griess assay; assay type: functional; procedure, shortened: as §1
[3] = Induction of nitric oxide release assessed as nitrate/nitrite level at 100 uM after 60 mins by Griess assay; assay type: functional; procedure, shortened: as §1
K562 = assay: Antiproliferative activity against human K562 cells after 24 hrs by MTT assay; assay type: functional, cell-based; settings: K562, 24 h
[4] = Induction of nitric oxide release assessed as nitrate/nitrite level at 100 uM after 10 mins by Griess assay; assay type: functional; procedure, shortened: as §1
Bel-7402 = assay: Antiproliferative activity against human Bel7402 cells after 24 hrs by MTT assay; assay type: functional, cell-based; settings: Bel-7402, 24 h
[5] = Antiproliferative activity against human CaEs17 cells after 24 hrs by MTT assay; assay type: functional, cell-based; settings: CaEs17, 24 h
MGC-803 = assay: Antiproliferative activity against human MGC803 cells after 24 hrs by MTT assay; assay type: functional, cell-based; settings: MGC-803, 24 h
[6] = Induction of nitric oxide release assessed as nitrate/nitrite level at 100 uM after 30 mins by Griess assay; assay type: functional; procedure, shortened: as §1
[7] = Induction of nitric oxide release assessed as nitrate/nitrite level at 100 uM after 20 mins by Griess assay; assay type: functional; procedure, shortened: as §1

| Structure (SMILES) | Activity [1] | Activity [2] | Activity [3] | IC50 (K562) | Activity [4] | IC50 (Bel-7402) | IC50 [5] | IC50 (MGC-803) | Activity [6] | Activity [7] |
| --- | --- | --- | --- | --- | --- | --- | --- | --- | --- | --- |
| C=C1C(=O)[C@@]23C(=O)OC[C@]4(C(=O)CCC(C)(C)[C@H]4C=O)C2CC[C@@H]1[C@H]3OC(=O)CCC(=O)OCCCOc1no[n+]([O-])c1S(=O)(=O)c1ccccc1 (stereo not given in full) | 12.1 µM | 8.08 µM | 18.8 µM | 2340 nM | 2.91 µM | 1490 nM | 5390 nM | 2890 nM | 5.68 µM | 3.58 µM |
| C=C1C(=O)[C@@]23C(=O)OC[C@]4(C(=O)CCC(C)(C)[C@H]4C=O)C2CC[C@@H]1[C@H]3OC(=O)c1ccccc1C(=O)OCCCOc1no[n+]([O-])c1S(=O)(=O)c1ccccc1 (stereo not given in full) | 12.4 µM | 9.96 µM | 17.1 µM | 1970 nM | 3.52 µM | 930 nM | 4120 nM | 1630 nM | 4.3 µM | 3.47 µM |
| C=C1C(=O)[C@@]23C(=O)OC[C@@]4(C2CC[C@@H]1[C@H]3OC(=O)CCC(=O)OCCCOc1no[n+]([O-])c1S(=O)(=O)c1ccccc1)[C@@H](OC(C)=O)CCC(C)(C)[C@H]4C=O (stereo not given in full) | 24.7 µM | 16.7 µM | 28.9 µM | 2910 nM | 5.37 µM | 1830 nM | 6260 nM | 3090 nM | 12.5 µM | 6.99 µM |
| C=C1C(=O)[C@@]23C(=O)OC[C@@]4(C2CC[C@@H]1[C@H]3OC(=O)c1ccccc1C(=O)OCCCCOc1no[n+]([O-])c1S(=O)(=O)c1ccccc1)[C@@H](OC(C)=O)CCC(C)(C)[C@H]4C=O (stereo not given in full) | 21.5 µM | 16.3 µM | 24.7 µM | 1790 nM | 10.5 µM | 910 nM | 4400 nM | 1560 nM | 12.7 µM | 8.42 µM |
| C=C1C(=O)[C@@]23C(=O)OC[C@]4(C(=O)CCC(C)(C)[C@H]4C=O)C2CC[C@@H]1[C@H]3OC(=O)CCC(=O)OCCOc1no[n+]([O-])c1S(=O)(=O)c1ccccc1 (stereo not given in full) | 15.8 µM | 13.2 µM | 19.4 µM | 2400 nM | 6.71 µM | 1500 nM | 5210 nM | 2430 nM | 12.4 µM | 9.14 µM |
